# IMP-1 inhibitor – blocks Pseudomonas aeruginosa IMP-1 metallo-beta-lactamase; purified IMP-1, nitrocefin hydrolysis, epi-absorbance fluorescence; inhibition, % at 5.6 µM; 290,000 compounds, 0.45% hits; AID 1556;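 active means inhibition above the mean plus 3 SD of all compounds in the same screening run, cut at about 4.5% in these data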;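 further: 0% = IMP-1 with DMSO and 100% = DMSO wells lacking enzyme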
#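 Material – recombinant IMP-1 enzyme, purified · Amount – IMP-1 0.2 nM before substrate addition · Medium – HEPES buffer pH 7.1 with ZnSO4 and Brij 35 · Timing – 25 °C, 15 min preincubation, 25 min reaction · Measured by – plate fluorescence quenching by hydrolysis product, ex 480/em 530 nm · Read-out – percent enzyme inhibition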
# proCasp3 act – activators of human procaspase-3 | P42574 | recombinant procaspase-3 D3A, Ac-DEVD-pNA absorbance 405 nm | activation, % at 8.5 µM | 330,000 compounds, 0.11% hits | AID 463141;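 active means activation above the mean of all tested compounds plus 3 SD, cut at about 21% in these data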;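 further: 0% = DMSO alone and 100% = DMSO wells spiked with extra 5 µM PC-3 D3A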
#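 Test system: Procaspase-3 D3A mutant, all three cleavage aspartates alanine | Dosing: Single dose, 8.5 µM nominal compound, 0.8% DMSO | Schedule: 1 h preincubation, 2 h reaction | Technique: 405 nm absorbance of p-nitroaniline, reads at 0 and 120 min | Repeats: One well per compound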
# proCasp7 act – counter-screen: procaspase-7 (human) activation. activation, % at 8.5 µM. recombinant procaspase-7, Ac-DEVD-pNA absorbance 405 nm; D23A/D198A/D206A triple mutant, cannot self-cleave; scale: DMSO 0, 5 µM enzyme 100. P55210. 330,000 compounds, 0.093% hits. AID 463210;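 active means percent activation above the screen-wide mean plus 3 SD, cut at about 25% in these data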
#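 Assay system: Uncleavable procaspase-7 mutant enzyme | Input: 2 µM procaspase-7 mutant as dispensed | Timing: 1 h compound preincubation, 2 h substrate cleavage, 25 °C | Repeats: One well per compound | Control set: DMSO wells as 0%, DMSO with 5 µM added PC-7 as 100% | Technique: Epi-absorbance of released pNA at 405 nm, two timepoints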
# VIM-2 inhibitor – inhibitors of Pseudomonas aeruginosa VIM-2 metallo-beta-lactamase. purified VIM-2, nitrocefin hydrolysis, epi-absorbance fluorescence. inhibition, % at 5.6 µM. 290,000 compounds, 0.89% hits;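 active means inhibition above the mean of all tested compounds plus 3 SD, cutoff set per screening run, cut at about 7.5% in these data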;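 further: red hydrolysis product quenches plate fluorescence so inhibitors raise well fluorescence; 0% = enzyme with DMSO and 100% = DMSO without enzyme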
# Neddylation inh – blocks human cullin neddylation; TR-FRET cullin neddylation, biochemical; calls only at 25 µM; 360,000 compounds, 0.58% hits; P61081+Q13564; AID 651699; in the data active means inhibition above about 36%
# PolyA inh – blocks polyadenylation in yeast reporter cells | 300,000 compounds, 0.02% hits | S. cerevisiae SKY197-pL101 polyadenylation reporter, beta-gal luminescence; efflux-impaired pdr1/pdr3 knockout yeast; score 100 = 6 SD above DMSO | activity score, % at 12 µM;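 active means lowest replicate activity score at least 50, where 100 means six control SD above control mean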;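 further: yeast exposed to compound for 9 h at 30 °C; higher score means more reporter readthrough which indicates perturbed polyadenylation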
# An asterisk follows results filed as active; i = inactive; u = inconclusive; x = not tested or not shown; + = active, no number. This is a sample that favours compounds with a hit; in the whole collection about 1.7% have one here.
SMILES,IMP-1 inhibitor,proCasp3 act,proCasp7 act,VIM-2 inhibitor,Neddylation inh,PolyA inh
CN1/C(=C\C(=O)COC(=O)c2ccccc2O)C(C)(C)c2ccccc21,-2,5,3,-2,i,-13
CNc1cc(C)nc(-n2nc(C)cc2C)n1,-6,3,3,-2,i,11
O=C(NCc1cccnc1)C1c2ccccc2C(=O)N1Cc1ccco1 (stereo unspecified),4.6*,-4,-8,0,i,12
Cc1cc(-c2n[nH]c(=S)n2Cc2ccccc2)cs1,0,-16,-17,7.9*,i,-7
NS(=O)(=O)c1ccc(NC(=S)NC(=O)c2ccc(-c3ccccc3)cc2)cc1,5.5*,-9,-11,0,i,-8
CCOC(=O)c1c(CN(C)C)n(-c2ccc(C)cc2)c2cc(Br)c(O)cc12,-3,7,10,8.4*,i,0
COc1ccc(C2CC(=O)Oc3c(C(CCN4CCOCC4)c4cc(OC)c(OC)c(OC)c4)c(OC)cc(OC)c32)cc1 (stereo unspecified),x,0,2,x,i,-1
CCOc1ccc(CCNC(=O)CN2C(=O)CCSc3ccccc32)cc1OCC,0,5,-2,-1,i,67*
O=C(OCc1ccc(F)cc1)c1ccc2c(c1)-c1ccccc1C2=O,4.6*,2,5,-2,i,-1
Cc1cccc(-n2c(CNC(=O)c3cccc([N+](=O)[O-])c3C)n[nH]c2=S)c1,-3,2,-7,8.8*,i,-2
COc1cccc2c1C(=O)c1c(O)c3c(c(O)c1C2=O)C[C@@](O)(C(=O)CO)C[C@@H]3O[C@H]1C[C@H](N)[C@@H](O)[C@H](C)O1,x,3,5,x,i,3
CCN(CC)c1ccc(/C=N/NC(=O)OC(C)(C)C)cc1,-4,-3,-4,-3,i,0
Cc1ccccc1OCc1nnc(SCC(=O)O)n1-c1ccccc1,-3,-1,5,-1,i,6
O=C(NC(=S)NNS(=O)(=O)c1ccccc1)c1ccccc1[N+](=O)[O-],-4,-6,-6,-3,i,7
CCN(C1CCS(=O)(=O)C1)S(=O)(=O)c1cccc([N+](=O)[O-])c1 (stereo unspecified),-2,-3,-4,-3,i,5
O=C(O)C1=C(C(=O)Nc2cc(C(F)(F)F)ccc2Cl)CCCC1,9.9*,-9,-3,4,i,-6
O=C(O[C@@H]1OC2COC(=O)c3cc(O)c(O)c(O)c3-c3c(cc(O)c(O)c3O)C(=O)O[C@@H]([C@H]1O)[C@@H]2O)c1cc(O)c(O)c(O)c1,8.8*,-30,-30,-1,+,u
CCn1nnnc1-c1ccc(OC)c(S(=O)(=O)NCc2ccccc2)c1,-1,-7,5,-2,i,12
O=C1c2ccccc2NC(c2ccc(O)c(O)c2)N1c1ccccc1Cl (stereo unspecified),1,1,4,-1,+,-3
S=c1[nH]nc(-c2ccco2)n1/N=C/c1cccc(Cl)c1,-4,-13,-21,9.1*,i,-9
COc1ccccc1C(=O)Nc1c2c(nn1-c1ccc(Cl)cc1)CS(=O)(=O)C2,10*,1,-2,6,i,18
Fc1ccc(-c2cc(C(F)(F)F)n3ncnc3n2)cc1,-1,9,-1,0,+,-8
Cc1cccc(N2C(=O)/C(=C/c3cccnc3)SC2=S)c1,0,-14,-8,0,i,-3
c1csc(-c2nnc(N3CCCCCC3)c3ccccc23)c1,-4,1,-7,-2,i,x
COC(=O)C1=C(C)NC2=C(C(=O)CCC2)C1c1ccc(-c2ccsc2C(=O)OC)o1 (stereo unspecified),-3,-6,-1,-2,+,-3
COc1ccc(O)c(C2NC(CC(C)C)(C(=O)O)C3C(=O)N(Cc4ccccc4)C(=O)C23)c1 (stereo unspecified),1,1,12,-4,i,-11
CCOc1ccc2oc(C(=O)NCC(c3ccco3)N(C)C)c(C)c2c1 (stereo unspecified),x,x,x,x,+,x

# Bioassay records: PubChem BioAssay, several laboratories
